Activity calls are given as the source filed them. No cut-off for these calls is given here.
Legend:
[1] = biological target: T1, Toll-like receptor 7 (Homo sapiens) (UniProt Q9NYK1); experiment: Agonist activity at human TLR7 expressed in HEK293 cells co-expressing secreted alkaline phosphatase assessed as induction of NF-kappaB/AP-1 promoter activity by measuring increase in secreted alkaline phosphatase level at 100 uM by spectrophotometric method; format: cell-based
T1 sequence (whole entry): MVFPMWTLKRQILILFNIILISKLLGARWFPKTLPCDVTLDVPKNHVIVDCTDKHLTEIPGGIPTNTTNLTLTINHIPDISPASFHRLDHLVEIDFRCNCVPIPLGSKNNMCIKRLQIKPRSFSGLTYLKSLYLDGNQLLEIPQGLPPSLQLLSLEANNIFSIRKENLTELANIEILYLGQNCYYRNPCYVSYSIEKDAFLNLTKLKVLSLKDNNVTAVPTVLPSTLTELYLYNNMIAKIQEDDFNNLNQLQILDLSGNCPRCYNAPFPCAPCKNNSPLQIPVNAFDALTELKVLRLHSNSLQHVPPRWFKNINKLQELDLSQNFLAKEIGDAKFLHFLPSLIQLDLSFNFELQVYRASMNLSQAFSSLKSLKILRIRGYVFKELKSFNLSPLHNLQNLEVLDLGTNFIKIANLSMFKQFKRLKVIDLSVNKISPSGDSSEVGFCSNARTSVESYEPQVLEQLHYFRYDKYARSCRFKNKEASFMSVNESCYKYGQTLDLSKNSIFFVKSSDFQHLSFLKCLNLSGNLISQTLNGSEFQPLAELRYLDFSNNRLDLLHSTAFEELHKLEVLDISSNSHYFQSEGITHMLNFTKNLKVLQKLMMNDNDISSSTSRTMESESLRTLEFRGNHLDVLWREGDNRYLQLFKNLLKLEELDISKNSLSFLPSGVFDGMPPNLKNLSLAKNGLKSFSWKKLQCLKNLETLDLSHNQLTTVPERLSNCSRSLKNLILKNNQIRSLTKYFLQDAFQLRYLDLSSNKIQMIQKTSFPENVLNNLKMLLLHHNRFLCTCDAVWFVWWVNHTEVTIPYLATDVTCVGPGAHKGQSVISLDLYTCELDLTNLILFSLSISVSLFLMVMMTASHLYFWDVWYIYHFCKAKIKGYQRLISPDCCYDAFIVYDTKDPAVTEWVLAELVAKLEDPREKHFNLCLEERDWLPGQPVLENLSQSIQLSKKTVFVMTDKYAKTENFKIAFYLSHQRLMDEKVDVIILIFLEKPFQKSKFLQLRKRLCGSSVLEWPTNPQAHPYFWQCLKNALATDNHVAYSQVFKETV

[2] = biological target: Toll-like receptor 2 (Homo sapiens) (UniProt O60603); experiment: Activity at human TLR2 expressed in HEK293 cells co-expressing secreted alkaline phosphatase assessed as induction of NF-kappaB/AP-1 promoter activity by measuring increase in secreted alkaline phosphatase level by spectrophotometric method; format: cell-based
Chain of Toll-like receptor 2 (Homo sapiens) (O60603 whole entry): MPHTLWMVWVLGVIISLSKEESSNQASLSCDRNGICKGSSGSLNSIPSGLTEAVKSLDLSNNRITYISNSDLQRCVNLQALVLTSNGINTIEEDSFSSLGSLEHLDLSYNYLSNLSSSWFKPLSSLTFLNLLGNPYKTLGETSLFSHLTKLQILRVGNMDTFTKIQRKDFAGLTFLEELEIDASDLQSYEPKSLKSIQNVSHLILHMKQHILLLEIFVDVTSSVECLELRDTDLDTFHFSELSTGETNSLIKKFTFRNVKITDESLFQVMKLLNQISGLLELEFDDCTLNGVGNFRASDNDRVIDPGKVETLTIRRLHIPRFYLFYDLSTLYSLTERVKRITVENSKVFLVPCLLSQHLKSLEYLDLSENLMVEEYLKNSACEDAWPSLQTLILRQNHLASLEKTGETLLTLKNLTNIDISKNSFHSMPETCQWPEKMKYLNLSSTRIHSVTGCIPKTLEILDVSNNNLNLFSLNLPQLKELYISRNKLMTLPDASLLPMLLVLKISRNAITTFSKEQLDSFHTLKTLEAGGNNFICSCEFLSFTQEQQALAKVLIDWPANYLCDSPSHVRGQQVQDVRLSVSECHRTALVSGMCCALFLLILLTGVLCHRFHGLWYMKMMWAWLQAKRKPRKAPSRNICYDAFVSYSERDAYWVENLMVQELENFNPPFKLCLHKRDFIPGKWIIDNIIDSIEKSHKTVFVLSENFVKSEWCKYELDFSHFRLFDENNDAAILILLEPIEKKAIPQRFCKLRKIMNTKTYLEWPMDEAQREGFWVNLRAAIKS
How it was run: (§1)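 HEK293 cells stably co-transfected with the relevant human TLR (2, 3, 4, 5, 7, 8 or 9) plus an NF-κB/AP-1-driven secreted alkaline phosphatase reporter, kept in selection medium. Cells at ~10⁵ cells/ml were exposed to graded concentrations of stimuli in 384-well format, liquid-handler assisted. Supernatant sAP was read at 620 nm with an alkaline phosphatase-specific chromogen.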

[3] = biological target: Toll-like receptor 3 (Homo sapiens) (UniProt O15455); experiment: Activity at human TLR3 expressed in HEK293 cells co-expressing secreted alkaline phosphatase assessed as induction of NF-kappaB/AP-1 promoter activity by measuring increase in secreted alkaline phosphatase level by spectrophotometric method; format: cell-based; how it was run: as §1
Chain of Toll-like receptor 3 (Homo sapiens) (O15455 whole entry): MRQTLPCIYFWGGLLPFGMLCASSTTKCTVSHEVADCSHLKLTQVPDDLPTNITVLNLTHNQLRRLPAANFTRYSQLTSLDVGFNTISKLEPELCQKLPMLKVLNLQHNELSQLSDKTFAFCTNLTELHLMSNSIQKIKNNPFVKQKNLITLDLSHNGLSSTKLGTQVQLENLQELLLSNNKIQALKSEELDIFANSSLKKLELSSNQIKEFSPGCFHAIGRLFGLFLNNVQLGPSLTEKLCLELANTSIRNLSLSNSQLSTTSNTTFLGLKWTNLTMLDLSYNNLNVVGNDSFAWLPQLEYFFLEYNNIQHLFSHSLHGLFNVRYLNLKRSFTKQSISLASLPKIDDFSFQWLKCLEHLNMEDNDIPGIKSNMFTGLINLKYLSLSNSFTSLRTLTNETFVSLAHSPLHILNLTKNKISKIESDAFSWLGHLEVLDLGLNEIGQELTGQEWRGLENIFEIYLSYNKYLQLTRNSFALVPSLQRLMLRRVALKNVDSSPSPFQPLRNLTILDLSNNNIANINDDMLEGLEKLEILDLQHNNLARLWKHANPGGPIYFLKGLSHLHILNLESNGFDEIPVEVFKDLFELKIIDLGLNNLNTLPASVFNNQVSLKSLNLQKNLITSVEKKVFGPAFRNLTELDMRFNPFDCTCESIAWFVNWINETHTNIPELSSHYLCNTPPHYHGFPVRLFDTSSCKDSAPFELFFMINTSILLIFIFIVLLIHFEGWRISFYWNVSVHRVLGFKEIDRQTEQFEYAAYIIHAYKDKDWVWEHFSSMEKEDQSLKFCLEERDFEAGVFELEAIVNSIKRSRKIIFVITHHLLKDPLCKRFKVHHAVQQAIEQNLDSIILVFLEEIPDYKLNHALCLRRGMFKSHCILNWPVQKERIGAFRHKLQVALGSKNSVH

[4] = biological target: Toll-like receptor 4 (Homo sapiens) (UniProt O00206); experiment: Activity at human TLR4 expressed in HEK293 cells co-expressing secreted alkaline phosphatase assessed as induction of NF-kappaB/AP-1 promoter activity by measuring increase in secreted alkaline phosphatase level by spectrophotometric method; format: cell-based; how it was run: as §1
Chain of Toll-like receptor 4 (Homo sapiens) (O00206 whole entry): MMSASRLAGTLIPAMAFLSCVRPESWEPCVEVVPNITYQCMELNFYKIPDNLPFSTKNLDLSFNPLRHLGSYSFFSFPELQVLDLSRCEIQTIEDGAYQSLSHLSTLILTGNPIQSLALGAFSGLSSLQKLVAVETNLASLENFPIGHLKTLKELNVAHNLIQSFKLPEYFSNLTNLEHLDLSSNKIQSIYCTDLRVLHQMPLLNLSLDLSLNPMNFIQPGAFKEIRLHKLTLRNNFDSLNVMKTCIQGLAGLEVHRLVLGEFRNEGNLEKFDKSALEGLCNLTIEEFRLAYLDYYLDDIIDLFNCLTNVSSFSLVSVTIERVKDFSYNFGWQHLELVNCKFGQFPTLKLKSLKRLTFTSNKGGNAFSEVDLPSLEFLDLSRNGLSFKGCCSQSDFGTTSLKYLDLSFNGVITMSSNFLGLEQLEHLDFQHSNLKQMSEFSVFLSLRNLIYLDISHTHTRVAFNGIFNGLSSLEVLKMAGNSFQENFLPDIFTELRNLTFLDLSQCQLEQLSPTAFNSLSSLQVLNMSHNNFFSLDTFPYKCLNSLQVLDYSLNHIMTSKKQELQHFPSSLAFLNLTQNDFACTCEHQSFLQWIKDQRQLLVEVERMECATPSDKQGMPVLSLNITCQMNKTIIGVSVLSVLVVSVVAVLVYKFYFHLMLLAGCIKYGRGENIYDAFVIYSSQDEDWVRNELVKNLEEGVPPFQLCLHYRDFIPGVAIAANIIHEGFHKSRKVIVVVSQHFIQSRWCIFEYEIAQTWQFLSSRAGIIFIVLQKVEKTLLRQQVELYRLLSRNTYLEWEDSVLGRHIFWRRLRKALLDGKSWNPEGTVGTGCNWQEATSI

[5] = biological target: Toll-like receptor 5 (Homo sapiens) (UniProt O60602); experiment: Activity at human TLR5 expressed in HEK293 cells co-expressing secreted alkaline phosphatase assessed as induction of NF-kappaB/AP-1 promoter activity by measuring increase in secreted alkaline phosphatase level by spectrophotometric method; format: cell-based; how it was run: as §1
Chain of Toll-like receptor 5 (Homo sapiens) (O60602 whole entry): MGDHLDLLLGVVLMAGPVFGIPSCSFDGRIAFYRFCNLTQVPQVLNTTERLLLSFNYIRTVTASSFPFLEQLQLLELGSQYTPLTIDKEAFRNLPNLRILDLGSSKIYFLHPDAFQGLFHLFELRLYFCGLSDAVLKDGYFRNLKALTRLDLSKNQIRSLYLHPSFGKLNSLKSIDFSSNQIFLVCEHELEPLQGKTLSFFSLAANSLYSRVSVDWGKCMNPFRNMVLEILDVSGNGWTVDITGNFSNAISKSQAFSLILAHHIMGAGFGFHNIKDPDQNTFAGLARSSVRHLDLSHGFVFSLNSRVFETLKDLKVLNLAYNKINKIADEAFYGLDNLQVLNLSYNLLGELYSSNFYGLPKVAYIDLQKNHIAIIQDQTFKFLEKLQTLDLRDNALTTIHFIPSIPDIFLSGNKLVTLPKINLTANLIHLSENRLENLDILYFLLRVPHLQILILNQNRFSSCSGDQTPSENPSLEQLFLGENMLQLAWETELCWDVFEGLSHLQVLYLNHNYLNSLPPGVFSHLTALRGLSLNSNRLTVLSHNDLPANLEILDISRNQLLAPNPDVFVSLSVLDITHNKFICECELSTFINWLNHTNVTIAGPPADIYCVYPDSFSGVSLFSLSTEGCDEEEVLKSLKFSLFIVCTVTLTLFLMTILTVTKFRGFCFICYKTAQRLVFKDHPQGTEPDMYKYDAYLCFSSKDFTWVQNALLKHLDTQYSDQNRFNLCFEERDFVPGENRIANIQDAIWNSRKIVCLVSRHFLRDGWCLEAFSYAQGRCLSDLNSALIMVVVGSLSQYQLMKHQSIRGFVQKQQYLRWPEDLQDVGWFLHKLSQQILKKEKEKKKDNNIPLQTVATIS

[6] = biological target: T2, Toll-like receptor 9 (Homo sapiens) (UniProt Q9NR96); experiment: Activity at human TLR9 expressed in HEK293 cells co-expressing secreted alkaline phosphatase assessed as induction of NF-kappaB/AP-1 promoter activity by measuring increase in secreted alkaline phosphatase level by spectrophotometric method; format: cell-based; how it was run: as §1
T2 sequence (whole entry): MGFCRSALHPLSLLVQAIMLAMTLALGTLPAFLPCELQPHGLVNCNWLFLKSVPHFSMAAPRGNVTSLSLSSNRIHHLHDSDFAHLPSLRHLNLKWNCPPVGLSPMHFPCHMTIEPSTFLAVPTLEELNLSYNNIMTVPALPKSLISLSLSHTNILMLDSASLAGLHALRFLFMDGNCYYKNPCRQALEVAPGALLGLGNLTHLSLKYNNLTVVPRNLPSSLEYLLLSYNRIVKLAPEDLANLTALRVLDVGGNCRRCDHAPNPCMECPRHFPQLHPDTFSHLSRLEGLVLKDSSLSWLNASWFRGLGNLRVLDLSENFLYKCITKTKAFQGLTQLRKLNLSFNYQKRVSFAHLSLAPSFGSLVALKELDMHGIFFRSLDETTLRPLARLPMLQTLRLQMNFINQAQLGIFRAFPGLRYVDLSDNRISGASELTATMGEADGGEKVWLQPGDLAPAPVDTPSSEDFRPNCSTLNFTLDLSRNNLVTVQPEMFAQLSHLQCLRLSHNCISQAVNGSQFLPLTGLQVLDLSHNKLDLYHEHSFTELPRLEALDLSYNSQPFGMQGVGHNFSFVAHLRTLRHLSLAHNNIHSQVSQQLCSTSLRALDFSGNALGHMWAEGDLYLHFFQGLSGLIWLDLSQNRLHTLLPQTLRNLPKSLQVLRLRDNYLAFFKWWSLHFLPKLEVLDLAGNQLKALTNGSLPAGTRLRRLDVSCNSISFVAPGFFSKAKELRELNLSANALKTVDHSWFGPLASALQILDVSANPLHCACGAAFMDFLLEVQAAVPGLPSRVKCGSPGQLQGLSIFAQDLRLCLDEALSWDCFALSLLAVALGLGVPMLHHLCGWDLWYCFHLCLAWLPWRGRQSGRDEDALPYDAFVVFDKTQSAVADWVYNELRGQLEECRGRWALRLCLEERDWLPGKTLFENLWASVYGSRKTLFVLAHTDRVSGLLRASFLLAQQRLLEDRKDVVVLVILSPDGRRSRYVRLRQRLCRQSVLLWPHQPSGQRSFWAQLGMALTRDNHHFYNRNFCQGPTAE

[7] = biological target: T1, Toll-like receptor 7 (Homo sapiens); experiment: Agonist activity at human TLR7 expressed in HEK293 cells co-expressing secreted alkaline phosphatase assessed as induction of NF-kappaB/AP-1 promoter activity by measuring increase in secreted alkaline phosphatase level by spectrophotometric method; format: cell-based; how it was run: as §1
[8] = biological target: T3, Toll-like receptor 8 (Homo sapiens) (UniProt Q9NR97); experiment: Agonist activity at human TLR8 expressed in HEK293 cells co-expressing secreted alkaline phosphatase assessed as induction of NF-kappaB/AP-1 promoter activity by measuring increase in secreted alkaline phosphatase level by spectrophotometric method; format: cell-based; how it was run: as §1
T3 sequence (whole entry): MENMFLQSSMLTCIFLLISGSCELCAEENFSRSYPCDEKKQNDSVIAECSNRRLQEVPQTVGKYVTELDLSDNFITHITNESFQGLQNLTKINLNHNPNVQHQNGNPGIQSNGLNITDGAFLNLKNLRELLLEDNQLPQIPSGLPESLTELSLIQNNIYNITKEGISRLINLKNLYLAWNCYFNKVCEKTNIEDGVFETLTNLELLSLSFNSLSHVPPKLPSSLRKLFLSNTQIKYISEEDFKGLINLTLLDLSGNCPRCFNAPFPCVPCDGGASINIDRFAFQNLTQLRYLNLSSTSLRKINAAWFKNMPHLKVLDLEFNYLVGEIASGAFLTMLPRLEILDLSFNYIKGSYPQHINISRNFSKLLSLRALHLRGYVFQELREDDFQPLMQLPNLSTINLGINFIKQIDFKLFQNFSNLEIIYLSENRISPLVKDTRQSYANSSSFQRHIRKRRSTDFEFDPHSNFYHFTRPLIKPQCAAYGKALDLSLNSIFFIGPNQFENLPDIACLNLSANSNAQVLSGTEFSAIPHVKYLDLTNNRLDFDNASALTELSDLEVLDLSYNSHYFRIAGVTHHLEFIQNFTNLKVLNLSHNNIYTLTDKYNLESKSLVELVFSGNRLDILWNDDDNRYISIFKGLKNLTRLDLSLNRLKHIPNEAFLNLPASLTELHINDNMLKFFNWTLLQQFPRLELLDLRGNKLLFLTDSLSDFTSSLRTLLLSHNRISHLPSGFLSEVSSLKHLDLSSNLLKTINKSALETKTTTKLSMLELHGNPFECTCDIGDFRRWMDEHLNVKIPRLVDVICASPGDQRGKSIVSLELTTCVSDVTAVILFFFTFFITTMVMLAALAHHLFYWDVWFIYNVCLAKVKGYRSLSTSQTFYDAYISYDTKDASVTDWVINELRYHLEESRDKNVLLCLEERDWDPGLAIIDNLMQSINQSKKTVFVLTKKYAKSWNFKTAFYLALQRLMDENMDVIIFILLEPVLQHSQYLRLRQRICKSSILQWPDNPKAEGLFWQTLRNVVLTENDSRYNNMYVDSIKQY

[9] = biological target: T1, Toll-like receptor 7 (Homo sapiens); experiment: Inhibition of human TLR7 expressed in HEK293 cells co-expressing secreted alkaline phosphatase assessed as NF-kappaB/AP-1 promoter activity by measuring increase in secreted alkaline phosphatase level at higher concentration by spectrophotometric method; format: cell-based
[10] = biological target: T3, Toll-like receptor 8 (Homo sapiens); experiment: Inhibition of human TLR8 expressed in HEK293 cells co-expressing secreted alkaline phosphatase assessed as NF-kappaB/AP-1 promoter activity by measuring increase in secreted alkaline phosphatase level at higher concentration by spectrophotometric method; format: cell-based
HEK293 = experiment: Cytotoxicity against HEK293 cells expressing human TLR7 or TLR8 at 10^-4M; format: cell-based; conditions: hek293, 100 µM
[11] = biological target: T3, Toll-like receptor 8 (Homo sapiens); experiment: Agonist activity at TLR8 in human […] conventional dendritic cells assessed as upregulation of CD80 expression after 16 hrs by efluor 780 dye based flow cytometry
How it was run: (§2)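 Human PBMCs were incubated with serial compound dilutions at 37 °C for 16 h, with DMSO controls. Cells were stained with eFluor780 viability dye, then lineage and DC antibodies plus CD80 PE, and fixed. 250,000 gated events were acquired. pDCs were gated as Live Lin⁻ CD123⁺ CD303⁺ CD304⁺ HLA-DR⁺. cDCs were gated as Lin⁻ CD1c⁺ CD141⁻ CD11c⁺ HLA-DR⁺ or Lin⁻ CD141⁺ CD1c⁻ HLA-DR⁺. Median fluorescence intensity was quantified.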

[12] = biological target: T3, Toll-like receptor 8 (Homo sapiens); experiment: Agonist activity at TLR8 in human CD141 positive conventional dendritic cells assessed as upregulation of CD80 expression after 16 hrs by efluor 780 dye based flow cytometry; how it was run: as §2
[13] = biological target: T1, Toll-like receptor 7 (Homo sapiens); experiment: Agonist activity at TLR7 in human plasmacytoid dendritic cells assessed as upregulation of CD80 expression after 16 hrs by efluor 780 dye based flow cytometry; how it was run: as §2

Activity [1] | Activity [2] | Activity [3] | Activity [4] | Activity [5] | Activity [6] | Activity [7] | Activity [8] | inhibition [9] | inhibition [10] | Activity [11] | Activity [12] | Activity [13] | SMILES | Activity (HEK293)
inactive | inactive | inactive | inactive | inactive | inactive | – | – | – | – | – | – | – | CCCCNc1nc(N)nc(C)c1Cc1ccccc1 | –
– | – | – | – | – | – | Active | Active | Active | Active | Active | Active | Active | CCCCc1nc2c(N)nc3ccccc3c2n1Cc1ccc(CN)cc1 | Non-Toxic
